Source: ChEMBL document CHEMBL4706728, “Discovery of a Highly Selective and Potent TRPC3 Inhibitor with High Metabolic Stability and Low Toxicity” (ACS Med Chem Lett, 2021)
pIC50: −log10 of the molar value. Active and inactive are the calls of the source. No cut-off for these calls is given here.

Assays:
[1] = target: T1, Short transient receptor potential channel 3 (Homo sapiens) (UniProt Q13507); assay: Inhibition of human TRPC3 expressed in HEK293 cells assessed as inhibition of GSK170-induced current at 10 uM in absence of extracellular calcium by whole cell patch-clamp method relative to control; format: cell-based
T1 sequence (whole entry): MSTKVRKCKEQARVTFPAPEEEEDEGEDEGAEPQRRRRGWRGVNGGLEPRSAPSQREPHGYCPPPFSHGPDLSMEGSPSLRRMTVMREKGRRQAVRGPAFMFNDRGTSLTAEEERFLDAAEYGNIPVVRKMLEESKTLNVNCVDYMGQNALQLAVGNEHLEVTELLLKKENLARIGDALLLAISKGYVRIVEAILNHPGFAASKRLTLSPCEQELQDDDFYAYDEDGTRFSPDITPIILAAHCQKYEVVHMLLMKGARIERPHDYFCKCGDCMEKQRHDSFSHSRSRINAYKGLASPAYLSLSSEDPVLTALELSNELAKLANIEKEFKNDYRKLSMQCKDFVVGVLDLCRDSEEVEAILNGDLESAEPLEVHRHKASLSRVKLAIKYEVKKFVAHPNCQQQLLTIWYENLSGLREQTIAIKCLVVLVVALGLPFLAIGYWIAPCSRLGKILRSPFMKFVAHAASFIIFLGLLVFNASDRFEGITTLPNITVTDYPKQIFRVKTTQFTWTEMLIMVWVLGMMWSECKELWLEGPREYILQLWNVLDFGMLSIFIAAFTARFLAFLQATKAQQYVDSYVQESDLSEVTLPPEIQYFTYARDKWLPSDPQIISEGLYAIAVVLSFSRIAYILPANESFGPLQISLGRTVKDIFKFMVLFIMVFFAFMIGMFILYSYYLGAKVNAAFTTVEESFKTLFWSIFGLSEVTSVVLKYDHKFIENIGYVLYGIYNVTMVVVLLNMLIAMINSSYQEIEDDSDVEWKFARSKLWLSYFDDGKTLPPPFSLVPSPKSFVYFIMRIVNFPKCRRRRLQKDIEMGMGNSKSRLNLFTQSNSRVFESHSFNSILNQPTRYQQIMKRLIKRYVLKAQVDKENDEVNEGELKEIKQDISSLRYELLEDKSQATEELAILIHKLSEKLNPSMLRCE
Method in brief: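 Human TRPC3 transiently expressed in HEK293 cells; whole-cell patch clamp with Ca2+-free solutions. Channel activated by GSK1702934A, then test compound at 10 μM perfused with the agonist. Inhibition expressed as percentage of the agonist-evoked current; mean ± SD, n cells per compound.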

[2] = Toxicity in NSG/ICR mouse assessed as mortality at 200 mg/kg, ip administered once daily for 5 days measured within 48 hrs; format: organism-based; conditions: in vivo, dose 200 mg/kg/day
Method in brief: (§1)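 Mice (n = 5 per group) dosed at 200 mg/kg by intraperitoneal injection once daily for 5 consecutive days. Survival monitored. Body weight expressed as mean percent change ± SD relative to weight at the start of treatment (day 0), with 15% weight loss as the reference line.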

[3] = target: T2, Short transient receptor potential channel 3 (Mus musculus, UniProt Q9QZC1); assay: Inhibition of mouse TRPC3 expressed in HEK293 cells assessed as inhibition of Ca2+ influx by whole cell patch-clamp method; format: cell-based
T2 sequence (Q9QZC1 whole entry): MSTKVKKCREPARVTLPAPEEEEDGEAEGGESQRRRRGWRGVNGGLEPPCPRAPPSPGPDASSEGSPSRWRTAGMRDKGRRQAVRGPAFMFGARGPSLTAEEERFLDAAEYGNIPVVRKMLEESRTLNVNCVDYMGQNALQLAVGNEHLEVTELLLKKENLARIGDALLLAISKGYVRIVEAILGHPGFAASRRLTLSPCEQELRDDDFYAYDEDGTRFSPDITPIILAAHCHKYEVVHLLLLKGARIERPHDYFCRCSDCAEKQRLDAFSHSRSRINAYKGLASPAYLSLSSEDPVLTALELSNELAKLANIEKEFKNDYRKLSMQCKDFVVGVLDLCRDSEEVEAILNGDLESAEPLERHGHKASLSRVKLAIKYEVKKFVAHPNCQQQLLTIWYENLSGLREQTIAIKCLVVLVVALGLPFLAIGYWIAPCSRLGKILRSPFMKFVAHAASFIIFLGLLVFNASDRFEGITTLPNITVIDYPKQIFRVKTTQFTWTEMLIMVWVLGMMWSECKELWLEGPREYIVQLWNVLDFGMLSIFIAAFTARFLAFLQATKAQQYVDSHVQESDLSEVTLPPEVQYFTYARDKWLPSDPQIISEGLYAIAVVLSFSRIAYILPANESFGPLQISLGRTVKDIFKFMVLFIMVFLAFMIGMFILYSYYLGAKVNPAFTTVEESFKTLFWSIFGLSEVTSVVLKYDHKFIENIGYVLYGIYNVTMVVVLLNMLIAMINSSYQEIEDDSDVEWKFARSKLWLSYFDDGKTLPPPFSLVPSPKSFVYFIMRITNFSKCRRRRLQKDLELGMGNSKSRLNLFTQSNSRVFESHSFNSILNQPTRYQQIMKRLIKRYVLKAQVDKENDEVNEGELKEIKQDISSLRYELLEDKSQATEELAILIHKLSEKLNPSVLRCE

[4] = Toxicity in NSG/ICR mouse assessed as body weight loss at 200 mg/kg, ip administered once daily for 5 days; format: organism-based; conditions: in vivo, 120 h, dose 200 mg/kg/day, time 5 day; method in brief: as §1
[5] = Metabolic stability in human liver microsomes assessed as half life at […] measured up to 240 mins in presence of NADPH regeneration system by LC-MS analysis; format: ADME, Microsome
[6] = target: T3, Short transient receptor potential channel 3 (Homo sapiens, UniProt Q13507); assay: Inhibition of human TRPC3 expressed in HEK293 cells assessed as inhibition of GSK170-induced current in presence of 2 mM extracellular calcium by whole cell patch-clamp method; format: cell-based
T3 sequence (Q13507 whole entry): T1 sequence (whole entry)
Method in brief: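 hTRPC3 in HEK293 cells, whole-cell patch clamp with 2 mM extracellular Ca2+. Currents elicited by 1 μM GSK1702934A and challenged with a range of inhibitor concentrations by perfusion. Each concentration tested on separate cells and normalized to the cell's maximum amplitude. Dose–response curve built from the data; mean ± SD.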

[7] = Toxicity in NSG/ICR mouse assessed as survival at 200 mg/kg, ip administered once daily for 5 days; format: organism-based; conditions: NSG/ICR, in vivo, dose 200 mg/kg/day, time 5 day; method in brief: as §1
Hippocampal neurone = assay: Neuroprotective activity in Sprague-Dawley rat primary hippocampal neurons assessed as reduction in Abeta-induced dendrites damage at 0.25 to 1 uM incubated for 16 hrs by MAP2 staining based assay; format: functional, tissue-based; conditions: dose 0.25-1 µM
Method in brief: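 Primary hippocampal neurons from E17 rat embryos, used at 14 DIV. Treated for 16 h with naturally secreted Aβ-containing 7PA2 conditioned medium (CHO medium as control), alone or with test compound at several concentrations. Neurons then immunostained for MAP2 with DAPI, and dendritic length quantified.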

[8] = target: T1, Short transient receptor potential channel 3 (Homo sapiens); assay: Inhibition of human TRPC3 expressed in HEK293 cells assessed as inhibition of OAG-induced current at 0.001 to 10 uM by whole cell patch-clamp method; format: cell-based; conditions: dose 0.001-10 µM
Method in brief: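 Whole-cell recordings of hTRPC3 expressed in HEK293 cells, channel activated by 1-oleoyl-2-acetyl-sn-glycerol (membrane-permeable diacylglycerol analogue) instead of GSK1702934A. Inhibitor at a range of concentrations co-perfused with agonist to build a dose–response profile.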

[9] = target: T3, Short transient receptor potential channel 3; assay: Inhibition of human TRPC3 expressed in HEK293 cells assessed as inhibition of GSK170-induced current in absence of extracellular calcium by whole cell patch-clamp method; format: cell-based
Method in brief: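 Whole-cell patch clamp of hTRPC3 in transfected HEK293 cells, Ca2+-free solutions, currents activated by 1 μM GSK1702934A. Inhibitor at a range of concentrations perfused with agonist. Each concentration tested on independent cells and normalized to that cell's maximum current to avoid tachyphylaxis. Dose–response fitted for IC50; mean ± SD.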

[10] = Metabolic stability in rat liver microsomes assessed as half life at […] measured up to 240 mins in presence of NADPH regeneration system by LC-MS analysis; format: ADME, Microsome
ORAI1/STIM1 = ORAI1/STIM1 (Homo sapiens, UniProt Q96D31+Q13586); assay: Inhibition of STIM/Orai1 (unknown origin) expressed in HEK293 cells assessed as reduction in thapsigargin-induced Ca2+ influx at 10 uM in presence of Ca2+ by whole cell patch clamp method; format: cell-based; conditions: hek293, 10 µM
ORAI1/STIM1, sequence (Q96D31 whole entry): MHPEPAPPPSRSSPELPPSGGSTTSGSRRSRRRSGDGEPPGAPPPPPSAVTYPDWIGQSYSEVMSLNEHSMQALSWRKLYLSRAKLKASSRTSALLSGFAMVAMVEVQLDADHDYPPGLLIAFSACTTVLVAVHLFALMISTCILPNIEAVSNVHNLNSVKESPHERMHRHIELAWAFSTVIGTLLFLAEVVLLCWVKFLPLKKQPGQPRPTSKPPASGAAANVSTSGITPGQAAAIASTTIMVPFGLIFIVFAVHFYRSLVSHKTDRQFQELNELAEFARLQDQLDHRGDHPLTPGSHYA
ORAI1/STIM1, sequence (Q13586 whole entry): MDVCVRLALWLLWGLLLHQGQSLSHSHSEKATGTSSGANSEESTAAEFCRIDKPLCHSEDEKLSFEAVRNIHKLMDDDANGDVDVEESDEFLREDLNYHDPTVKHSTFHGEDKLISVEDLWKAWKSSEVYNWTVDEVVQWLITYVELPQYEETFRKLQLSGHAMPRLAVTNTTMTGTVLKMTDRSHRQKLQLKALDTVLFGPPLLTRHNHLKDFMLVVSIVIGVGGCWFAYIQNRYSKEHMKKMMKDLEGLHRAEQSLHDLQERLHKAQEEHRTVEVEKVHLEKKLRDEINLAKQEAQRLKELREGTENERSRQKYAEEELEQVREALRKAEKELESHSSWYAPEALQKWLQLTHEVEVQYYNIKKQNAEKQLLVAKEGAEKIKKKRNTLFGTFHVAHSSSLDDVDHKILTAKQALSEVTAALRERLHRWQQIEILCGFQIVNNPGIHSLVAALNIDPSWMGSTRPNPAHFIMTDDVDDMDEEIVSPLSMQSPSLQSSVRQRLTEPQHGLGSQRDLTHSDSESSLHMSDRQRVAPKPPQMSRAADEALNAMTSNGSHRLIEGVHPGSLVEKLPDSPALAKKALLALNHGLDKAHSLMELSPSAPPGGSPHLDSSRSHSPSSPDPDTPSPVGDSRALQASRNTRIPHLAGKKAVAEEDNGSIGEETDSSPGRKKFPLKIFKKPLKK

[11] = Metabolic stability in mouse liver microsomes assessed as half life at […] measured up to 240 mins in presence of NADPH regeneration system by LC-MS analysis; format: ADME, Microsome

Q: For `CCOC(=O)c1cnn(-c2ccc(-n3cc(Cl)cc(Cl)c3=O)cc2)c1C(F)(F)F`, which inhibition [1] is on record?
A: inactive

Q: Which inhibition [1] does the source give for `CCOC(=O)c1cnn(-c2ccc(-n3ccccc3=O)cc2)c1C(F)(F)F` here?
A: inactive

Q: With `CCNC(=O)c1cnn(-c2ccc(-n3ccc(Cl)cc3=O)cc2)c1C(F)(F)F` as the compound, how does the inhibition [1] read?
A: 84%

Q: With `CCNS(=O)(=O)c1cnn(-c2ccc(-n3ccc(Cl)c(Cl)c3=O)cc2)c1C(F)(F)F` as the compound, how does the inhibition [1] read?
A: inactive

Q: Which inhibition [1] does the source give for `CCNC(=O)c1cnn(-c2ccc(-n3ccc(Cl)c(F)c3=O)cc2)c1C(F)(F)F` here?
A: inactive

Q: For `CCOC(=O)c1cnn(-c2ccc(-n3ccc(Cl)cc3=O)cc2)c1C(F)(F)F`, which inhibition [1] is on record?
A: 71%

Q: Which inhibition [1] does the source give for `CCOC(=O)c1cnn(-c2ccc(-n3cc(Cl)ccc3=O)cc2)c1C(F)(F)F` here?
A: inactive

Q: For `CCNC(=O)c1cnn(-c2ccc(NC(=O)C(Cl)=C(Cl)Cl)cc2)c1C(F)(F)F`, which mortality at 48 h [2] is on record?
A: 100%

Q: With `CCOC(=O)c1cnn(-c2ccc(NC(=O)C(Cl)=C(Cl)Cl)cc2)c1C(F)(F)F` as the compound, how does the pIC50 [3] read?
A: 6.15

Q: What about the Activity [4] of the same compound?
A: 15%

Q: What about the half-life [5] of the same compound?
A: < 15 min

Q: And the pIC50 [6]?
A: 6.33

Q: What about the inhibition [1] of the same compound?
A: 91%

Q: What about the survival at 120 h [7] of the same compound?
A: 80%

Q: And the Activity (Hippocampal neurone)?
A: Active

Q: What about the inhibition [8] of the same compound?
A: Active

Q: And the pIC50 [9]?
A: 6.28

Q: What about the half-life [10] of the same compound?
A: < 15 min

Q: What about the “inhibition (INH)” value (ORAI1/STIM1) of the same compound?
A: Active

Q: What about the half-life [11] of the same compound?
A: < 15 min
